Data: ChEMBL document CHEMBL1828566, “Synthesis of 4β-triazole-podophyllotoxin derivatives by azide-alkyne cycloaddition and biological evaluation as potential antitumor agents” (Eur J Med Chem, 2011)
Counter-ions that a name gives are not always drawn.

Tests used:
[1] = tested on: HeLa; assay: Cytotoxicity against human HeLa cells after 2 days by MTT assay; assay type: functional, cell-based; details: 48 h
Procedure, shortened: (§1)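 Exponentially growing cells were seeded in 96-well plates, precultured 1 day, exposed to test compounds over a range of concentrations, then incubated 2 more days.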

[2] = tested on: K562; assay: Cytotoxicity against human K562 cells after 2 days by MTT assay; assay type: functional, cell-based; details: K562, 48 h; procedure, shortened: as §1
[3] = Cytotoxicity against human K562/A02 cells after 2 days by MTT assay; assay type: functional, cell-based; details: K562/A02, 48 h; procedure, shortened: as §1
[4] = tested on: HeLa; assay: Selectivity index, ratio of IC50 for VP-16 to compound for human HeLa cells after 2 days by MTT assay; assay type: functional
[5] = tested on: K562; assay: Selectivity index, ratio of IC50 for VP-16 to compound for human K562 cells after 2 days by MTT assay; assay type: functional
[6] = Selectivity index, ratio of IC50 for VP-16 to compound for human K562/A02 cells after 2 days by MTT assay; assay type: functional

COC(=O)c1cn([C@@H]2c3cc4c(cc3[C@@H](c3cc(OC)c(OC)c(OC)c3)[C@H]3C(=O)OC[C@@H]32)OCO4)nn1
IC50 [1]: 1.12 µM | IC50 [2]: 4.15 µM | IC50 [3]: 2.07 µM

COc1cc([C@@H]2c3cc4c(cc3[C@@H](n3cc(C(=O)O)nn3)[C@H]3COC(=O)[C@H]23)OCO4)cc(OC)c1OC
IC50 [1]: > 10 µM | IC50 [2]: 5.4 µM | IC50 [3]: 8.87 µM

COc1cc([C@@H]2c3cc4c(cc3[C@@H](n3cc(CCC(=O)O)nn3)[C@H]3COC(=O)[C@H]23)OCO4)cc(OC)c1OC
IC50 [1]: > 10 µM | IC50 [2]: > 10 µM | IC50 [3]: > 10 µM

COc1cc([C@@H]2c3cc4c(cc3[C@@H](n3cc(-c5cccnc5)nn3)[C@H]3COC(=O)[C@H]23)OCO4)cc(OC)c1OC
IC50 [1]: 35.3 µM | IC50 [2]: > 10 µM | IC50 [3]: > 10 µM

COc1cc([C@@H]2c3cc4c(cc3[C@@H](n3cc(CNc5ccc(C)cc5)nn3)[C@H]3COC(=O)[C@H]23)OCO4)cc(OC)c1OC
IC50 [1]: 0.845 µM | IC50 [2]: 0.47 µM | IC50 [3]: 0.52 µM

COc1cc([C@@H]2c3cc4c(cc3[C@@H](n3cc(C(=O)Nc5ccccc5Cl)nn3)[C@H]3COC(=O)[C@H]23)OCO4)cc(OC)c1OC
IC50 [1]: 0.082 µM | IC50 [2]: 0.053 µM | IC50 [3]: 0.059 µM | Ratio IC50 [4]: >40 | Ratio IC50 [5]: >40 | Ratio IC50 [6]: >40

COc1cc([C@@H]2c3cc4c(cc3[C@@H](n3cc(CN(C)C)nn3)[C@H]3COC(=O)[C@H]23)OCO4)cc(OC)c1OC
IC50 [1]: > 10 µM | IC50 [2]: > 10 µM | IC50 [3]: > 10 µM

CCN(CC)C(=O)c1cn([C@@H]2c3cc4c(cc3[C@@H](c3cc(OC)c(OC)c(OC)c3)[C@H]3C(=O)OC[C@@H]32)OCO4)nn1
IC50 [1]: > 10 µM | IC50 [2]: > 10 µM | IC50 [3]: > 10 µM

COC(=O)c1cnnn1[C@@H]1c2cc3c(cc2[C@@H](c2cc(OC)c(OC)c(OC)c2)[C@H]2C(=O)OC[C@@H]21)OCO3
IC50 [1]: 0.42 µM | IC50 [2]: 0.4 µM | IC50 [3]: 0.6 µM

COc1cc([C@@H]2c3cc4c(cc3[C@@H](n3nncc3-c3cccnc3)[C@H]3COC(=O)[C@H]23)OCO4)cc(OC)c1OC
IC50 [1]: 1.46 µM | IC50 [2]: 0.39 µM | IC50 [3]: 1.23 µM

COc1cc([C@@H]2c3cc4c(cc3[C@@H](n3cc(C(=O)Nc5ccc(C)cc5)nn3)[C@H]3COC(=O)[C@H]23)OCO4)cc(OC)c1OC
IC50 [1]: > 100 µM | IC50 [2]: > 100 µM | IC50 [3]: > 100 µM

COc1cc([C@@H]2c3cc4c(cc3[C@@H](n3nncc3C(=O)Nc3ccc(C)cc3)[C@H]3COC(=O)[C@H]23)OCO4)cc(OC)c1OC
IC50 [1]: > 10 µM | IC50 [2]: 5.1 µM | IC50 [3]: 19.8 µM

CCOC(=O)c1cn([C@@H]2c3cc4c(cc3[C@@H](c3cc(OC)c(OC)c(OC)c3)[C@H]3C(=O)OC[C@@H]32)OCO4)nn1
IC50 [1]: 3.53 µM | IC50 [2]: 4.25 µM | IC50 [3]: 2.21 µM

CCOC(=O)c1cnnn1[C@@H]1c2cc3c(cc2[C@@H](c2cc(OC)c(OC)c(OC)c2)[C@H]2C(=O)OC[C@@H]21)OCO3
IC50 [1]: 0.92 µM | IC50 [2]: 0.85 µM | IC50 [3]: 0.69 µM

COc1cc([C@@H]2c3cc4c(cc3[C@@H](n3cc(CNc5ccccc5)nn3)[C@H]3COC(=O)[C@H]23)OCO4)cc(OC)c1OC
IC50 [1]: 2.36 µM | IC50 [2]: 5.73 µM | IC50 [3]: 5.96 µM

COc1cccc2c1C(=O)c1c(O)c3c(c(O)c1C2=O)C[C@@](O)(C(=O)CO)C[C@@H]3O[C@H]1C[C@H](N)[C@H](O)[C@H](C)O1 [DOXORUBICIN HYDROCHLORIDE]
IC50 [1]: 0.43 µM | IC50 [2]: 0.36 µM | IC50 [3]: 19.2 µM

COc1cc([C@@H]2c3cc4c(cc3[C@@H](O[C@@H]3O[C@@H]5CO[C@@H](C)O[C@H]5[C@H](O)[C@H]3O)[C@H]3COC(=O)[C@H]23)OCO4)cc(OC)c1O [ETOPOSIDE]
IC50 [1]: 6.27 µM | IC50 [2]: 2.11 µM | IC50 [3]: 152 µM

COc1cc([C@@H]2c3cc4c(cc3[C@H](O)[C@H]3COC(=O)[C@H]23)OCO4)cc(OC)c1OC [PODOFILOX]
IC50 [1]: 0.1 µM | IC50 [2]: 0.03 µM | IC50 [3]: 0.17 µM
